From BindingDB's records for doi:10.1021/jm050851n (University of Arizona, 2006) come the findings set out here.

The target in this test is Mu-type opioid receptor (Rattus norvegicus, UniProt P33535). Description: Displacement of [3H]DAMGO from rat mu opioid receptor expressed in HN9.10 cells. A digest of the protocol: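 Membranes from stably transfected HN9.10 neuroblastoma cells in 50 mM Tris pH 7.4 with bacitracin, bestatin, captopril, PMSF and 1 mg/mL BSA. 50 µg membrane, 10 test concentrations, 1.0 nM [3H]DAMGO (Kd level). Nonspecific binding defined with 10 µM naloxone. Duplicates, 3 h at 25 °C, filtration, scintillation counting. Ki from IC50 by Cheng–Prusoff; at least two independent experiments.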
Background: Displacement assays read how much labelled ligand stays bound in the presence of the test substance.

Each structure is given as a SMILES string.

Chain of Mu-type opioid receptor (P33535 whole entry): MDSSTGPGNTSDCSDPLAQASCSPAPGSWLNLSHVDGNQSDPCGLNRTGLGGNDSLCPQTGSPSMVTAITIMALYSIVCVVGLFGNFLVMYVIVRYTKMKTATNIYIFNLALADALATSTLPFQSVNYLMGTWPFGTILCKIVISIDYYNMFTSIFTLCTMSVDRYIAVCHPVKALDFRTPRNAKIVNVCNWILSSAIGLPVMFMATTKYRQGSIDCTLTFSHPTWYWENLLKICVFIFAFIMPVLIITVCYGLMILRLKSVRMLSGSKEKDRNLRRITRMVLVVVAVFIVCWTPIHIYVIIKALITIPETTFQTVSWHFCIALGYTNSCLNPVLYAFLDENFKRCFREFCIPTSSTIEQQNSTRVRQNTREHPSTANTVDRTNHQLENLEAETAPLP

By EC50 is commonly meant the concentration giving half of the maximal effect. High values mean lower potency in that assay, low ones higher potency in that assay. As for `CC(=O)N[C@@H](Cc1c[nH]c2ccccc12)C(=O)N[C@@H](CCCCNC(=O)Nc1ccccc1Cl)C(=O)N[C@@H](CC(=O)O)C(=O)N(C)[C@@H](Cc1ccccc1)C(=O)NNC(=O)[C@H](Cc1ccccc1)NC(=O)CNC(=O)[C@@H](C)NC(=O)[C@@H](N)Cc1ccc(O)cc1` [H-Tyr-D-Ala-Gly-Phe-NH-NH-(NMe)Phe-Asp-Lys(Cpac)-Trp-Ac], it took 14 nM to reach a half-maximal effect (EC50).
